# From ChEMBL document CHEMBL1135739, “Radiolabeled amino acids for tumor imaging with PET: radiosynthesis and biological evaluation of 2-amino-3-[18F]fluoro-2-methylpropanoic acid and 3-[18F]fluoro-2-methyl-2-(methylamino)propanoic acid” (J Med Chem, 2002)
# Tests used:
# Rattus norvegicus [1] = species: Rattus norvegicus; assay: Radioactivity distribution in bone of normal fischer rat after injection of [18F]fluoro-2-methylpropanoic acid after 60 min.; format: ADME, organism-based, Bone element; settings: in vivo, 1 h
# In short: (§1)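 Normal male Fischer 344 rats (200–250 g), anesthetized with i.m. ketamine:xylazine (1:1), got ~85 μCi of tracer in 0.3 mL sterile water i.v. via tail-vein catheter. Groups of four were killed at 5, 30, 60 or 120 min. Tissues were weighed and gamma-counted against dose standards, and counts were decay-corrected to %ID/g. Results are mean ± standard error (n = 4), compared by one-way ANOVA.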
# Rattus norvegicus [2] = species: Rattus norvegicus; assay: Radioactivity distribution in testis of tumor-bearing fischer rat after injection of [18F]fluoro-2-methylpropanoic acid after 60 min; format: ADME, organism-based; settings: in vivo, 1 h
# In short: (§2)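 Male Fischer rats had 4×10^4 9L gliosarcoma cells implanted stereotactically into the brain, 3 mm right of midline, 1 mm anterior to bregma, 5 mm deep. They were used 17–19 days later. Awake, restrained rats got ~35 μCi in 0.3 mL sterile water by tail vein and were killed at 5, 60 or 120 min. Tissues, tumor and contralateral brain were gamma-counted, decay-corrected, as %ID/g, mean ± SE, n = 4–5.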
# Rattus norvegicus [3] = species: Rattus norvegicus; assay: Radioactivity distribution in kidney of tumor-bearing fischer rat after injection of [18F]fluoro-2-methylpropanoic acid after 60 min; format: ADME, organism-based; settings: in vivo, 1 h
# In short: (§3)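 Male Fischer 344 rats carried intracranial 9L gliosarcoma, stereotactically implanted (4×10^4 cells) and used 17–19 days later. Awake, restrained animals received about 35 μCi tracer in 0.3 mL sterile water via the tail vein and were killed at 5, 60 or 120 min (n = 4–5). Tissues were weighed, gamma-counted, decay-corrected and reported as %ID/g ± standard error.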
# Rattus norvegicus [4] = species: Rattus norvegicus; assay: Radioactivity distribution in heart of tumor-bearing fischer rat after injection of [18F]fluoro-2-methylpropanoic acid after 120 min; format: ADME, organism-based; settings: in vivo, 2 h
# In short: (§4)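 Male Fischer 344 rats carried intracranial 9L gliosarcoma, implanted stereotactically (4×10^4 cells) and used 17–19 days later. Awake restrained rats got ~35 μCi of tracer in 0.3 mL sterile water by tail-vein injection and were killed at 5, 60 or 120 min. Tissues were weighed and gamma-counted, and counts were decay-corrected to %ID/g. Results are mean ± standard error; n = 4 at 5 and 120 min, n = 5 at 60 min.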
# Rattus norvegicus [5] = species: Rattus norvegicus; assay: Radioactivity distribution in bone of normal fischer rat after injection of [18F]fluoro-2-methylpropanoic acid after 120 min.; format: ADME, organism-based, Bone element; settings: in vivo, 2 h; in short: as §1
# Rattus norvegicus [6] = species: Rattus norvegicus; assay: Radioactivity distribution in kidney of normal fischer rat after injection of [18F]fluoro-2-methylpropanoic acid after 5 min.; format: ADME, organism-based; settings: in vivo
# In short: (§5)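 Male Fischer 344 rats (200–250 g), fed ad libitum, anesthetized with intramuscular ketamine:xylazine (1:1, 0.1 mL/100 g). About 85 μCi tracer in 0.3 mL sterile water was given by tail-vein catheter. Groups of four were killed at 5, 30, 60 or 120 min. Tissues were weighed and gamma-counted against dose standards, decay-corrected, and expressed as %ID/g (mean ± standard error).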
# Rattus norvegicus [7] = species: Rattus norvegicus; assay: Radioactivity distribution in lung of normal fischer rat after injection of [18F]fluoro-2-methylpropanoic acid after 5 min.; format: ADME, organism-based; settings: in vivo; in short: as §5
# Rattus norvegicus [8] = species: Rattus norvegicus; assay: Radioactivity distribution in kidney of tumor-bearing fischer rat after injection of [18F]fluoro-2-methylpropanoic acid after 120 min; format: ADME, organism-based; settings: in vivo, 2 h; in short: as §3
# Rattus norvegicus [9] = species: Rattus norvegicus; assay: Radioactivity distribution in kidney of normal fischer rat after injection of [18F]fluoro-2-methylpropanoic acid after 30 min.; format: ADME, organism-based; settings: in vivo, 0.5 h; in short: as §1
# Rattus norvegicus [10] = species: Rattus norvegicus; assay: Radioactivity distribution in muscle of tumor-bearing fischer rat after injection of [18F]-fluoro-2-methylpropanoic acid after 5 min; format: ADME, organism-based, Muscle tissue; settings: in vivo; in short: as §3
# Rattus norvegicus [11] = species: Rattus norvegicus; assay: Radioactivity distribution in tumor of tumor-bearing fischer rat after injection of [18F]fluoro-2-methylpropanoic acid after 60 min; format: ADME, organism-based; settings: in vivo, 1 h; in short: as §2
# Rattus norvegicus [12] = species: Rattus norvegicus; assay: Radioactivity distribution in tumor of tumor-bearing fischer rat after injection of [18F]fluoro-2-methylpropanoic acid after 120 min; format: ADME, organism-based; settings: in vivo, 2 h; in short: as §2
# Rattus norvegicus [13] = species: Rattus norvegicus; assay: Radioactivity distribution in testis of normal fischer rat after injection of [18F]fluoro-2-methylpropanoic acid after 120 min.; format: ADME, organism-based; settings: in vivo, 2 h
# In short: (§6)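 Male Fischer 344 rats (200–250 g), fed ad libitum, under intramuscular ketamine:xylazine anesthesia, got ~85 μCi radiotracer in 0.3 mL sterile water by tail-vein catheter. Groups of four were killed at 5, 30, 60 or 120 min. Dissected tissues were weighed and gamma-counted with dose standards. Counts were decay-corrected and given as %ID/g, mean ± standard error. Tissues were compared by one-way ANOVA.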
# Rattus norvegicus [14] = species: Rattus norvegicus; assay: Radioactivity distribution in brain of normal fischer rat after injection of [18F]fluoro-2-methylpropanoic acid after 120 min.; format: ADME, organism-based; settings: in vivo, 2 h; in short: as §1
# Rattus norvegicus [15] = species: Rattus norvegicus; assay: Radioactivity distribution in liver of tumor-bearing fischer rat after injection of [18F]fluoro-2-methylpropanoic acid after 60 min; format: ADME, organism-based; settings: in vivo, 1 h; in short: as §3
# Rattus norvegicus [16] = species: Rattus norvegicus; assay: Radioactivity distribution in muscle of normal fischer rat after injection of [18F]fluoro-2-methylpropanoic acid after 30 min.; format: ADME, organism-based, Muscle tissue; settings: in vivo, 0.5 h; in short: as §5
# Rattus norvegicus [17] = species: Rattus norvegicus; assay: Radioactivity distribution in spleen of normal fischer rat after injection of [18F]fluoro-2-methylpropanoic acid after 60 min.; format: ADME, organism-based; settings: in vivo, 1 h; in short: as §6
# Rattus norvegicus [18] = species: Rattus norvegicus; assay: Radioactivity distribution in brain of normal fischer rat after injection of [18F]fluoro-2-methylpropanoic acid after 5 min.; format: ADME, organism-based; settings: in vivo; in short: as §1
# Rattus norvegicus [19] = species: Rattus norvegicus; assay: Radioactivity distribution in brain of tumor-bearing fischer rat after injection of [18F]fluoro-2-methylpropanoic acid after 120 min; format: ADME, organism-based; settings: in vivo, 2 h; in short: as §4
# Rattus norvegicus [20] = species: Rattus norvegicus; assay: Radioactivity distribution in kidney of tumor-bearing fischer rat after injection of [18F]fluoro-2-methylpropanoic acid after 5 min; format: ADME, organism-based; settings: in vivo; in short: as §3
# Rattus norvegicus [21] = species: Rattus norvegicus; assay: Radioactivity distribution in spleen of tumor-bearing fischer rat after injection of [18F]fluoro-2-methylpropanoic acid after 5 min; format: ADME, organism-based; settings: in vivo; in short: as §2
# Rattus norvegicus [22] = species: Rattus norvegicus; assay: Radioactivity distribution in spleen of tumor-bearing fischer rat after injection of [18F]fluoro-2-methylpropanoic acid after 120 min; format: ADME, organism-based; settings: in vivo, 2 h; in short: as §2
# Rattus norvegicus [23] = species: Rattus norvegicus; assay: Radioactivity distribution in heart of normal fischer rat after injection of [18F]fluoro-2-methylpropanoic acid after 120 min.; format: ADME, organism-based; settings: in vivo, 2 h; in short: as §1
# Rattus norvegicus [24] = species: Rattus norvegicus; assay: Radioactivity distribution in heart of normal fischer rat after injection of [18F]fluoro-2-methylpropanoic acid after 30 min.; format: ADME, organism-based; settings: in vivo, 0.5 h; in short: as §1
# Rattus norvegicus [25] = species: Rattus norvegicus; assay: Radioactivity distribution in heart of tumor-bearing fischer rat after injection of [18F]fluoro-2-methylpropanoic acid after 5 min; format: ADME, organism-based; settings: in vivo; in short: as §4
# Rattus norvegicus [26] = species: Rattus norvegicus; assay: Radioactivity distribution in pancreas of tumor-bearing fischer rat after injection of [18F]-fluoro-2-methylpropanoic acid after 5 min; format: ADME, organism-based; settings: in vivo; in short: as §3
# Rattus norvegicus [27] = species: Rattus norvegicus; assay: Radioactivity distribution in liver of normal fischer rat after injection of [18F]fluoro-2-methylpropanoic acid after 5 min.; format: ADME, organism-based; settings: in vivo; in short: as §5
# Rattus norvegicus [28] = species: Rattus norvegicus; assay: Radioactivity distribution in muscle of normal fischer rat after injection of [18F]fluoro-2-methylpropanoic acid after 120 min.; format: ADME, organism-based, Muscle tissue; settings: in vivo, 2 h; in short: as §5
# Rattus norvegicus [29] = species: Rattus norvegicus; assay: Radioactivity distribution in pancreas of normal fischer rat after injection of [18F]fluoro-2-methylpropanoic acid after 5 min.; format: ADME, organism-based; settings: in vivo; in short: as §5
# Rattus norvegicus [30] = species: Rattus norvegicus; assay: Radioactivity distribution in bone of tumor-bearing fischer rat after injection of [18F]fluoro-2-methylpropanoic acid after 60 min; format: ADME, organism-based, Bone element; settings: in vivo, 1 h; in short: as §4
# Rattus norvegicus [31] = species: Rattus norvegicus; assay: Radioactivity distribution in muscle of tumor-bearing fischer rat after injection of [18F]fluoro-2-methylpropanoic acid after 60 min; format: ADME, organism-based, Muscle tissue; settings: in vivo, 1 h; in short: as §3
# Rattus norvegicus [32] = species: Rattus norvegicus; assay: Radioactivity distribution in liver of normal fischer rat after injection of [18F]fluoro-2-methylpropanoic acid after 60 min.; format: ADME, organism-based; settings: in vivo, 1 h; in short: as §5
# Rattus norvegicus [33] = species: Rattus norvegicus; assay: Radioactivity distribution in muscle of normal fischer rat after injection of [18F]-fluoro-2-methylpropanoic acid after 60 min.; format: ADME, organism-based, Muscle tissue; settings: in vivo, 1 h; in short: as §5
# Rattus norvegicus [34] = species: Rattus norvegicus; assay: Radioactivity distribution in lung of normal fischer rat after injection of [18F]fluoro-2-methylpropanoic acid after 120 min.; format: ADME, organism-based; settings: in vivo, 2 h; in short: as §5
smiles,measurement,setting,value
CC(N)(C[18F])C(=O)O.Cl (centres undefined),ID/g,Rattus norvegicus [1],0.19%
same,ID/g,Rattus norvegicus [2],0.14%
same,ID/g,Rattus norvegicus [3],6.2%
same,ID/g,Rattus norvegicus [4],0.22%
same,ID/g,Rattus norvegicus [5],0.13%
same,ID/g,Rattus norvegicus [6],6.36%
same,ID/g,Rattus norvegicus [7],0.55%
same,ID/g,Rattus norvegicus [8],3.64%
same,ID/g,Rattus norvegicus [9],5.59%
same,ID/g,Rattus norvegicus [10],0.39%
same,ID/g,Rattus norvegicus [11],1.96%
same,ID/g,Rattus norvegicus [12],1.87%
same,ID/g,Rattus norvegicus [13],0.1%
same,ID/g,Rattus norvegicus [14],0.05%
same,ID/g,Rattus norvegicus [15],0.66%
same,ID/g,Rattus norvegicus [16],0.22%
same,ID/g,Rattus norvegicus [17],0.5%
same,ID/g,Rattus norvegicus [18],0.04%
same,ID/g,Rattus norvegicus [19],0.05%
same,ID/g,Rattus norvegicus [20],8.66%
same,ID/g,Rattus norvegicus [21],0.72%
same,ID/g,Rattus norvegicus [22],0.32%
same,ID/g,Rattus norvegicus [23],0.23%
same,ID/g,Rattus norvegicus [24],0.29%
same,ID/g,Rattus norvegicus [25],0.4%
same,ID/g,Rattus norvegicus [26],5.31%
same,ID/g,Rattus norvegicus [27],0.65%
same,ID/g,Rattus norvegicus [28],0.19%
same,ID/g,Rattus norvegicus [29],3.46%
same,ID/g,Rattus norvegicus [30],0.25%
same,ID/g,Rattus norvegicus [31],0.31%
same,ID/g,Rattus norvegicus [32],0.5%
same,ID/g,Rattus norvegicus [33],0.26%
same,ID/g,Rattus norvegicus [34],0.37%
